The values that follow come from ChEMBL document CHEMBL1142421, “Synthesis and inhibitory activity of oligosaccharide thiazolines as a class of mechanism-based inhibitors for endo-beta-N-acetylglucosaminidases” (Bioorg Med Chem, 2008).

The target in test [1] is T1, Endo-beta-N-acetylglucosaminidase (Arthrobacter protophormiae, UniProt Q9ZB22).
T1 sequence (Q9ZB22 whole entry): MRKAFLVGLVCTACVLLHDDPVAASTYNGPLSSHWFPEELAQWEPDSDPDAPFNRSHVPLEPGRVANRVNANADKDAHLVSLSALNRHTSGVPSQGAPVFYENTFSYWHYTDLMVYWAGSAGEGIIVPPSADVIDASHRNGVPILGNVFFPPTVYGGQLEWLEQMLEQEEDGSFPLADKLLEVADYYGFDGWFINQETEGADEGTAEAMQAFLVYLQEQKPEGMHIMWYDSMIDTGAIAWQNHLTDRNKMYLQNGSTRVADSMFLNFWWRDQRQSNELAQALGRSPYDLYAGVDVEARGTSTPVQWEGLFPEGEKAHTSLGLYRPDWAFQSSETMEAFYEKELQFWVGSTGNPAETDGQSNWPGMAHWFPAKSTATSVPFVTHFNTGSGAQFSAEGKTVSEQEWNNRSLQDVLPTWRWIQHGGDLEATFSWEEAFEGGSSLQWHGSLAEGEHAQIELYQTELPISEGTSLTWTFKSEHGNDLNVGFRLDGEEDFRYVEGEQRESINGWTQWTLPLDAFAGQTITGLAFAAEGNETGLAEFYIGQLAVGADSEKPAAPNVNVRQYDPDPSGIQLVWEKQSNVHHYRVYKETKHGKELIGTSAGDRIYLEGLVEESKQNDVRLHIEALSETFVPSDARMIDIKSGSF
The test can be described thus: Inhibition of Arthrobacter protophormiae endo-beta-N-acetylglucosaminidase after 5 mins by HPAEC-PED method. Set-up: species or system Glutamicibacter protophormiae. The procedure, abridged: (§1)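 Man9GlcNAc2Asn (500 μM) as substrate in 50 mM phosphate buffer pH 6.5. Limited enzyme is incubated with or without serial dilutions of thiazoline at 30°C for 5 min. Reaction stopped by heating at 100°C for 3 min. Man9GlcNAc hydrolysis product quantified by HPAEC-PED.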

Test [2] deals with T2, Cytosolic endo-beta-N-acetylglucosaminidase (Homo sapiens, UniProt Q8NFI3).
T2 sequence (Q8NFI3 whole entry): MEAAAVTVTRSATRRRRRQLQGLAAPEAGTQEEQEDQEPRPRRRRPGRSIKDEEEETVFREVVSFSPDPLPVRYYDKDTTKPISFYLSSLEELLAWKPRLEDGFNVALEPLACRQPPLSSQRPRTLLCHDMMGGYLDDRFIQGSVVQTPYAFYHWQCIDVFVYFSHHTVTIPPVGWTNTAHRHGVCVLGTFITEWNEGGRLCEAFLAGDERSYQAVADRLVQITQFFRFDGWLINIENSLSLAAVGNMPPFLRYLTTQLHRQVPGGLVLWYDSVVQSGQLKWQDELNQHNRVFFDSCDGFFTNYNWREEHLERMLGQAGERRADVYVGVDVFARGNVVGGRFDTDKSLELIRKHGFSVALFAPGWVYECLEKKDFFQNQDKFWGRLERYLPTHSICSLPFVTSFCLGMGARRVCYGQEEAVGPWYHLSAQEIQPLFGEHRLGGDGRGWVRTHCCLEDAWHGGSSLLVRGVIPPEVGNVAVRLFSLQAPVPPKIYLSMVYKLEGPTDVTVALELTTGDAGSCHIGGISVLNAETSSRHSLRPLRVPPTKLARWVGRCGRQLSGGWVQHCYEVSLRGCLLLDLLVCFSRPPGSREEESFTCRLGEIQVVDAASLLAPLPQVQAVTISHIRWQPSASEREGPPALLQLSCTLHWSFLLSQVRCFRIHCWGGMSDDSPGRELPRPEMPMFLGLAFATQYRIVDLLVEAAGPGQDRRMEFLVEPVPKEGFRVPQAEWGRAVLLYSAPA
The test can be described thus: Inhibition of human endo-beta-N-acetylglucosaminidase expressed in Hek293 cells after 3 mins. The class given is cell-based. The essentials:
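Enzyme source: HEK293 cells transfected with pcDNA-hENGase, extracted 48 h later in Hepes-KOH pH 7.0 with protease inhibitors. The 100,000 × g soluble fraction was assayed in 40 mM Mes-NaOH pH 6.1 with 1 μM Man9GlcNAc2-PA and inhibitor from 10 mM to 0.1 μM, 3 min at 37°C. Reaction stopped by boiling; product quantified by C18 HPLC.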

Test [3] relates to Flavobacterium sp. The test can be described thus: Inhibition of Flavobacterium sp. endo-beta-N-acetylglucosaminidase at 1uM after 5 mins by HPAEC-PED method. The procedure, abridged: (§2)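 Endo-Fsp assay uses Man5GlcNAc2Asn as substrate in 50 mM phosphate buffer pH 6.5. Limited enzyme is incubated with or without thiazoline at 30°C for 5 min, then heated at 100°C for 3 min to stop. Hydrolytic product quantified by HPAEC-PED.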

Test [4] is described as follows: Inhibition of Mucor hiemalis endo-beta-N-acetylglucosaminidase after 5 mins by HPAEC-PED method. The essentials:
as §1

In test [5] the test system is Flavobacterium sp. The test can be described thus: Inhibition of Flavobacterium sp. endo-beta-N-acetylglucosaminidase at 100 uM after 5 mins by HPAEC-PED method. The procedure, abridged: as §2
The target in test [6] is T3, Endo-beta-N-acetylglucosaminidase (Arthrobacter protophormiae) (UniProt Q9ZB22).
T3 sequence (whole entry): T1 sequence (Q9ZB22 whole entry)
The test can be described thus: Inhibition of Arthrobacter protophormiae endo-beta-N-acetylglucosaminidase upto 500 uM after 5 mins by HPAEC-PED method. The following applies: Glutamicibacter protophormiae. The procedure, abridged:
as §1

The next test relates to Mucor hiemalis. Description: Inhibition of Mucor hiemalis endo-beta-N-acetylglucosaminidase upto 500 uM after 5 mins by HPAEC-PED method. The essentials: as §1

Activity calls are given as the source filed them. The rule behind the calls is not given here.

With `CC1=N[C@@H]2[C@@H](O)[C@H](O[C@@H]3O[C@H](CO[C@H]4O[C@H](CO[C@H]5O[C@H](CO[C@H]6O[C@H](CO)[C@@H](O)[C@H](O)[C@@H]6O)[C@@H](O)[C@H](O)[C@@H]5O)[C@@H](O)[C@H](O[C@@H]5O[C@H](CO)[C@@H](O)[C@H](O[C@@H]6O[C@H](CO)[C@@H](O)[C@H](O)[C@@H]6O)[C@@H]5O)[C@@H]4O)[C@@H](O)[C@H](O[C@@H]4O[C@H](CO)[C@@H](O)[C@H](O)[C@@H]4O[C@@H]4O[C@H](CO)[C@@H](O)[C@H](O)[C@@H]4O[C@@H]4O[C@H](CO)[C@@H](O)[C@H](O)[C@@H]4O)[C@@H]3O)[C@@H](CO)O[C@H]2S1`, the IC50 (as a rule, the midpoint of a concentration-inhibition curve) came to 0.22 µM in test [1], 0.42 µM in test [2] and 6 µM in test [4]. For the same compound, in the test with Flavobacterium sp. [3], the inhibition (as a rule, the change of the read-out against control, counted positive when it falls) was determined as 75%.

For the compound `CC1=N[C@@H]2[C@@H](O)[C@H](O[C@@H]3O[C@H](CO)[C@@H](O)[C@H](O)[C@@H]3O)[C@@H](CO)O[C@H]2S1`, the concentration for half-maximal inhibition (IC50) turned out to be 38 µM in test [1] and 80 µM in test [4]. In addition, in the test on Flavobacterium sp. [5], the outcome was inactive.

Turning to `CC1=N[C@@H]2[C@@H](O)[C@H](O)[C@@H](CO)O[C@H]2S1`, the result (in test [6]; in the test with Mucor hiemalis) was inactive.

With `CC1=N[C@@H]2[C@@H](O)[C@H](O[C@@H]3O[C@H](CO[C@H]4O[C@H](CO)[C@@H](O)[C@H](O)[C@@H]4O)[C@@H](O)[C@H](O[C@@H]4O[C@H](CO)[C@@H](O)[C@H](O)[C@@H]4O)[C@@H]3O)[C@@H](CO)O[C@H]2S1`, the IC50 turned out to be 13 µM in test [1] and 64 µM in test [4]. Besides, in the test on Flavobacterium sp. [5], the result was inactive.
